Laboratory results as given in publication PMC11301096 (iScience, 2024).
No end group written: not given here. *: point of attachment. Biotin = O=C1N[C@H]2[C@H](CS[C@H]2CCCCC(=O)*)N1

How the values were obtained:
[1] = In vivo xenograft model, toxicity read-outs; parameters: species or system BALB/c-Nude mice; details: BO1 4.57 mg/kg intraperitoneally every other day, two weeks, n = 6
Summary of the method: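 Four-week-old male nude mice acclimatised 7 days, then implanted subcutaneously with 2×10^6 Hep 3B cells; randomised into two groups of 6. Once tumours reached 100 mm3, given 200 μL saline or test compound intraperitoneally every other day, with weighing and tumour measurement. Killed after two weeks; serum taken for ALT, AST and creatinine.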

[2] = system: Huh7 cells; experiment: CCK-8 proliferative activity; type: cell-based, human; details: read-out: IC50, proliferation; CCK-8, 48 h, mean of n = 3
Summary of the method: (§1)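 Cells grown in DMEM with 10% FBS and 1% antibiotics at 37°C, 5% CO2; log-phase cells used. Seeded at 4×10^3/well for 24 h, then exposed to graded doses of test compound (DMSO stock) for 48 h. CCK-8 reagent added for 1–2 h in the dark; absorbance read at 450 nm. Three independent experiments.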

[3] = system: human normal hepatocyte L-O2; experiment: CCK-8 proliferative activity; type: cell-based; details: 10 μM and 20 μM BO1, CCK-8, 48 h
Summary of the method: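 Normal hepatocytes seeded at 4×10^3/well and incubated 24 h, then exposed to test compound for 48 h. CCK-8 reagent added for 1–2 h protected from light; absorbance measured at 450 nm. Three independent experiments.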

[4] = system: Hep 3B cells; experiment: CCK-8 proliferative activity; type: cell-based, human; details: read-out: IC50, proliferation; CCK-8, 48 h, mean of n = 3
Summary of the method: as §1

[5] = system: L-O2 cells; experiment: Cell cycle analysis by flow cytometry; type: cell-based, human; details: 20 μM BO1, 48 h
Summary of the method: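 Cells (5×10^5 per 100 mm dish) attached for 24 h, then exposed to test compound for 48 h. Cell pellets fixed in 70% ethanol for 4 h and washed twice with PBS. Stained with a DNA-content quantitation kit; cell-cycle distribution read by flow cytometry.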

[6] = system: L-O2 cells; experiment: Hoechst 33258 staining; type: cell-based, human; details: 20 μM BO1, 48 h
Summary of the method: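 Seeded at 4×10^4 cells/well for 24 h, then treated 48 h. Fixed in 4% tissue fixative for 15 min and stained with Hoechst 33258 for 5 min. Washed twice with PBS; nuclei viewed by fluorescence microscopy.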

[7] = biological target: HSP90A (Homo sapiens, UniProt P07900); experiment: Biotinylated pull-down with western blot; type: binding; details: compared to samples extracted with IgG; cell extracts, 4°C, 12 h
Summary of the method: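 Bead-bound biotin-labelled test compound (4°C, 3 h) rotated with cell extracts at 4°C for 12 h. Beads washed in ice-cold NT2 buffer (4°C, 5 min), then four more washes. Bound proteins eluted with protein elution buffer plus DTT at 37°C for 2 h. Eluates analysed by LC-MS and western blot, with an IgG pull-down as negative control.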

HSP90A in samples pulled by bio-BO1 (western blot) [7]	Substance	histopathological examination of major organs (heart, liver, spleen, and kidney), H&E [1]	serum alanine aminotransferase (ALT) activity [1]	serum aspartate aminotransferase (AST) activity [1]	serum creatinine (CREA) activity [1]	IC50 [2]	activity of normal hepatocytes (proliferative activity) [3]	IC50 [4]	cell cycle progression [5]	nuclear fluorescence staining [6]
	GIGSAILSAGKSIIKGLAKGLAEHF-NH2 [BO1, Bombinin-BO1]	normal findings	comparable to those of control mice	comparable to those of control mice	comparable to those of control mice	24.9 µM	no significant change	15.2 µM	not significantly affected	no significant changes
significantly detected	bio-BO1: Biotin-labeled BO1 (Biotin-GIGSAILSAGKSIIKGLAKGLAEHF-NH2; SMILES CC[C@H](C)[C@H](NC(=O)CNC(=O)CCCC[C@@H]1SC[C@@H]2NC(=O)N[C@@H]21)C(=O)NCC(=O)N[C@@H](CO)C(=O)N[C@@H](C)C(=O)N[C@H](C(=O)N[C@@H](CC(C)C)C(=O)N[C@@H](CO)C(=O)N[C@@H](C)C(=O)NCC(=O)N[C@@H](CCCCN)C(=O)N[C@@H](CO)C(=O)N[C@H](C(=O)N[C@H](C(=O)N[C@@H](CCCCN)C(=O)NCC(=O)N[C@@H](CC(C)C)C(=O)N[C@@H](C)C(=O)N[C@@H](CCCCN)C(=O)NCC(=O)N[C@@H](CC(C)C)C(=O)N[C@@H](C)C(=O)N[C@@H](CCC(=O)O)C(=O)N[C@@H](Cc1c[nH]cn1)C(=O)N[C@@H](Cc1ccccc1)C(N)=O)[C@@H](C)CC)[C@@H](C)CC)[C@@H](C)CC)									
